ChEMBL document CHEMBL1133165, “Synthesis and cytostatic activity of substituted 6-phenylpurine bases and nucleosides: application of the Suzuki-Miyaura cross-coupling reactions of 6-chloropurine derivatives with phenylboronic acids” (J Med Chem, 2000)
pIC50: −log10 of the molar value.

How the values were obtained:
[1] = system: L1210; experiment: In vitro inhibition of cell growth (Cytostatic activity) of mouse leukemia L1210 cells (ATCC CCL 219); format: functional, cell-based
[2] = system: HeLa; experiment: In vitro inhibition of cell growth (Cytostatic activity) of human cervix carcinoma HeLa S3 cells (ATCC CCL 2.2); format: functional, cell-based
[3] = system: CCRF-CEM; experiment: In vitro inhibition of cell growth (Cytostatic activity) of human T-lymphoblastoid CCRF-CEM cell line (ATCC CCL 119); format: functional, cell-based
In short: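 CCRF-CEM cells grown in RPMI 1640 with L-glutamine (0.3 g/L) and 10% bovine serum, seeded at 10⁵ mL^-1. After 24 h at 37 °C under CO₂, compounds were added at five concentrations. Cells were counted with a cell counter 72 h after addition. IC50 values were derived from the counts.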

[4] = system: L1210; experiment: In vitro inhibition of cell growth (Cytostatic activity) of mouse leukemia L1210 cells (ATCC CCL 219); inhibition @ 10 uM/L; format: functional
[5] = system: CCRF-CEM; experiment: In vitro inhibition of cell growth (Cytostatic activity) of human T-lymphoblastoid CCRF-CEM cell line (ATCC CCL 119); inhibition @ 10 uM/L; format: functional
[6] = system: HeLa; experiment: In vitro inhibition of cell growth (Cytostatic activity) of human cervix carcinoma HeLa S3 cells (ATCC CCL 2.2); inhibition @ 10 uM/L; format: functional

SMILES	pIC50 [1]	pIC50 [2]	pIC50 [3]	Inhibition [4] [%]	Inhibition [5] [%]	Inhibition [6] [%]
OC[C@H]1O[C@@H](n2cnc3c(-c4ccccc4)ncnc32)[C@H](O)[C@@H]1O	5.05	5.57	6.15			
CC(=O)OC[C@H]1O[C@@H](n2cnc3c(-c4ccc(F)cc4)ncnc32)[C@H](OC(C)=O)[C@@H]1OC(C)=O		4.82	5.40	<20		
CC(=O)OC[C@H]1O[C@@H](n2cnc3c(-c4ccc(F)cc4F)ncnc32)[C@H](OC(C)=O)[C@@H]1OC(C)=O				<20	<20	<20
CC(=O)OC[C@H]1O[C@@H](n2cnc3c(-c4ccccc4C)ncnc32)[C@H](OC(C)=O)[C@@H]1OC(C)=O				<20	<20	<20
COc1ccc(-c2ncnc3c2ncn3[C@@H]2O[C@H](COC(C)=O)[C@@H](OC(C)=O)[C@H]2OC(C)=O)cc1	4.77	4.72	5.37			
CC(=O)OC[C@H]1O[C@@H](n2cnc3c(-c4ccc(C)cc4)ncnc32)[C@H](OC(C)=O)[C@@H]1OC(C)=O				<20	<20	<20
CC(=O)OC[C@H]1O[C@@H](n2cnc3c(-c4ccc(F)c(F)c4)ncnc32)[C@H](OC(C)=O)[C@@H]1OC(C)=O		4.82	5.08	<20		
CC(=O)OC[C@H]1O[C@@H](n2cnc3c(-c4ccccc4)ncnc32)[C@H](OC(C)=O)[C@@H]1OC(C)=O			4.98	<20		<20
COc1cccc(-c2ncnc3c2ncn3[C@@H]2O[C@H](COC(C)=O)[C@@H](OC(C)=O)[C@H]2OC(C)=O)c1				<20	<20	<20
CC(=O)OC[C@H]1O[C@@H](n2cnc3c(-c4ccc(Cl)cc4)ncnc32)[C@H](OC(C)=O)[C@@H]1OC(C)=O			5.37	<20		<20
CCOc1ccc(-c2ncnc3c2ncn3[C@@H]2O[C@H](COC(C)=O)[C@@H](OC(C)=O)[C@H]2OC(C)=O)cc1			5.42	<20		<20
CCOc1ccc(-c2ncnc3c2ncn3C2O[C@H](CO)[C@@H](O)[C@H]2O)cc1 (some centres not stated)	5.60	5.30	6.22			
COc1cccc(-c2ncnc3c2ncn3C2O[C@H](CO)[C@@H](O)[C@H]2O)c1 (some centres not stated)			5.32			
COc1ccc(-c2ncnc3c2ncn3C2O[C@H](CO)[C@@H](O)[C@H]2O)cc1 (some centres not stated)	5.82	5.37	6.60			
OC[C@H]1OC(n2cnc3c(-c4ccc(F)c(F)c4)ncnc32)[C@H](O)[C@@H]1O (some centres not stated)	4.70	5.60	5.85			
OC[C@H]1OC(n2cnc3c(-c4ccc(F)cc4)ncnc32)[C@H](O)[C@@H]1O (some centres not stated)	5.35	5.60	6.12			
Cc1ccc(-c2ncnc3c2ncn3C2O[C@H](CO)[C@@H](O)[C@H]2O)cc1 (some centres not stated)			5.82			
OC[C@H]1OC(n2cnc3c(-c4ccc(Cl)cc4)ncnc32)[C@H](O)[C@@H]1O (some centres not stated)		5.30	6.05			
Cc1ccccc1-c1ncnc2c1ncn2C1O[C@H](CO)[C@@H](O)[C@H]1O (some centres not stated)				<20	<20	<20
